In ChEMBL document CHEMBL3526029, “Disposition and metabolism of GSK2251052 in humans: a novel boron-containing antibiotic” (Drug Metab Dispos, 2013) one finds dose excreted data, which are given here for 1 molecule.

This data set can be described thus: Drug recovery in healthy human feces at 1500 mg, iv infusion for 1 hr as single dose after 120 hrs. The class given is ADME, organism-based. To be noted: read-out: Drug recovery. An outline of the steps:
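Feces were collected at 24-h intervals through 336 h after a 1500 mg [14C] i.v. 1-h infusion. Samples were homogenised with water and duplicate aliquots combusted for LSC. For profiling, 0–120 h pools were extracted twice with acetonitrile:methanol:water:formic acid, reconstituted, and analysed by radio-HPLC. Values were reported as % dose.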

Regarding `Cl.N[14CH2][C@H]1OB(O)c2c(OCCCO)cccc21`, the dose excreted at 120 h turned out to be 7.3%.
